Rows were chosen to be rich in hits. Some 3.5% of all compounds tested hit in one or more screens of this group.
DENV2 CPE rescue = inhibitors of DENV2 cytopathic effect, primary screen, cell-based, plate reader, single concentration; 350,000 compounds, 1.7% hits; AID 651640, 2012; DENV2-infected cells, cytopathic effect rescue; CPE inhibition, % at 9.99 µM; in the data active = CPE inhibition above about 20%, passing the limit was not always enough; inconclusive = no clear call, values can overlap the other calls; tested in BHK-21 cells;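 note: 0% = median of neutral control wells and 100% = median of positive control wells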
HIV Env fusion = inhibitors of HIV-1 Env-driven cell-cell fusion, primary screen, HeLa-JRFL effector, CEM21 target cells, luciferase. inhibition, % at 12.3 µM. 360,000 compounds, 1.1% hits;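 active = mean replicate inhibition score of at least 50 and every replicate individually at or above 50; inconclusive = only one of the two criteria met; inactive = mean below 50 and not all replicates reaching 50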;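 note: 0% = plate neutral controls and 100% = maraviroc near 300 nM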
PglD inh = C. jejuni PglD acetyltransferase inhibitors, primary screen, biochemical, DTNB colorimetric, single point | UDP-N-acetylbacillosamine N-acetyltransferase PglD (Campylobacter jejuni) | purified PglD enzyme, DTNB colorimetric CoA detection | inhibition, % at 12.5 µM | 360,000 compounds, 0.098% hits; in the data active = inhibition above about 16%, passing the limit was not always enough; inconclusive = no clear call, values can overlap the other calls
FN deposition inh = inhibitors of fibronectin matrix deposition, primary screen, AH1F cells, Alexa488-fibronectin fluorescence, plate reader. AH1F fibroblasts, overnight. inhibition, % at 12.6 µM. 350,000 compounds, 0.086% hits. AID 743247, 2014;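 active = mean inhibition across replicates of 30% or more, regardless of how many single replicates reach that level; inconclusive = mean under 30% yet at least half of replicates reach 30%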;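 note: positive control wells lacked labelled fibronectin entirely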
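Assay system: AH1F fibroblasts assembling fluorescent fibronectin matrix; Amount: 10000 AH1F cells per well; Buffer or medium: DMEM, 2% serum; Probe or stimulus: Alexa488-fibronectin, 24 nM final in well; Doses: single compound dose, delivered by pin transfer; Incubation: 1 h adhesion, overnight exposure; Measured by: fluorescence 485/525 nm; Read-out: fibronectin deposition inhibition.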
PGC1a acetyl inh = inhibitors of PGC1a acetylation signal, primary screen, cell-based, U2OS, AlphaScreen, inhibitor mode | AlphaScreen anti-acetyl-lysine; with virally co-expressed GCN5 acetyltransferase | inhibition, % at 15.6 µM | 350,000 compounds, 0.17% hits | AID 651687, 2012;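 active = every replicate shows inhibition of at least 40%; inconclusive = mean inhibition at least 40% but some replicate below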;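 note: 0% = neutral control wells and 100% = positive control wells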
Ecoli rRNA inh = reduced GFP signal of wild-type E. coli, primary screen, bacterial rRNA inhibitor project, GFP/RFP fluorescence, OD600, single point | E. coli WT GFP vs humanized-ribosome RFP mutants, 24 h; stronger effect = lower value; DMSO median 0, no signal -100 | GFP signal change (wild-type ribosome), % (test concentration not listed) | 350,000 compounds, 1.6% hits;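 active = significant combined selectivity score with lowered wild-type GFP, culture density cut under 30%, mutant RFP and density less affected; inactive = any of these conditions unmet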
* hit, by the source's call; ? = inconclusive; . = not tested or not shown; [ ] = dose if it differs, or a comment.

SMILES	DENV2 CPE rescue	HIV Env fusion	PglD inh	FN deposition inh	PGC1a acetyl inh	Ecoli rRNA inh
N#C[C@@H]1[C@H](c2ccc(C#Cc3ccc(F)cc3)cc2)[C@@H](CO)N1C(=O)C1CCCC1	51.1*	10.9[16.7 µM]	2.7	-12.2	-27.4	0.4
Cc1ccc(-c2ccc([C@H]3[C@@H](CO)N4CCCCN(C)C[C@H]34)cc2)cc1	27.0*	.	3.8	.	-9.0	-0.3
Cn1cnc(S(=O)(=O)N2CC[C@@H]3[C@H](CO)Nc4ccc(-c5ccc(F)cc5)cc4[C@@H]32)c1	46.2*	.	2.3	-34.3	8.1	-8.3
O=C(C[C@@H]1CC[C@H]2[C@@H](COC[C@@H](O)CN2Cc2cccc(Cl)c2)O1)N1CCOCC1	89.7*	.	-2.9	-9.2	2.5	-1.9
O=C(CN1CCOCC1)N1CCCCN2[C@H](CO)[C@@H](c3ccc(-c4ccccc4)cc3)[C@H]2C1	54.4*	.	10.0	.	9.4	4.0
CO[C@H]1CN(C)C(=O)c2ccc(NC(=O)c3cnccn3)cc2OC[C@@H](C)N(CCc2ccccc2)C[C@@H]1C	0.3	5.9[16.7 µM]	2.3	7.5	-3.3	-3.4
O=C(N/N=C/c1cc(Cl)cc(Cl)c1O)c1ccncc1	4.4	6.2	7.7	-0.9	15.5	-19.2*
O=P(NC1CCCCC1)(c1ccccc1)c1ccccc1	0.1	-7.4	4.8	3.8	-5.0	-8.6
CCCC#Cc1ccc2c(c1)[C@@H]1[C@@H](CCN1S(=O)(=O)c1ccccc1F)[C@@H](CO)N2	16.3	.	.	-0.7	.	-3.2
Cc1nc(S(=O)(=O)N2CCN(Cc3ccc(OCCO)cc3)CC2)cn1C	8.0	-7.8[16.7 µM]	3.9	.	-3.3	.
Cc1cc(S(=O)(=O)Nc2cccnc2)c(C)s1	.	-9.7	-8.7	-0.5	-25.2	.
C[C@@H]1CN([C@H](C)CO)C(=O)c2cc(NS(=O)(=O)c3cccs3)ccc2O[C@@H]1CN(C)S(=O)(=O)c1cccs1	.	-31.0[16.7 µM]	.	.	0.3	-1.9
CCN(C(=O)CN1CCN(c2ccccc2F)CC1)c1c(N)n(Cc2ccccc2)c(=O)[nH]c1=O	1.3	5.9	.	3.4	-2.3	6.2
COCCNC(=O)C1(S(=O)(=O)c2ccccc2)CC=CC1	-2.8	-23.5	-1.3	-20.7	-0.7	6.1
COCC#Cc1ccc2c(c1)O[C@@H](CN(C)Cc1ccccc1)[C@@H](C)CN([C@H](C)CO)S2(=O)=O	-7.8	-5.9[16.7 µM]	0.1	.	-22.0	-9.7
CNC[C@@H]1Oc2ccc(NS(=O)(=O)c3cn(C)cn3)cc2CC(=O)N([C@@H](C)CO)C[C@H]1C	0.4	-10.2[16.7 µM]	1.5	-1.8	1.6	-1.6
O=C(Nc1ccc(Cl)cc1)N[C@H]1CC[C@@H](CCn2cc(C3(O)CCCC3)nn2)O[C@H]1CO	2.6	2.2[16.7 µM]	3.2	.	-17.2	-6.3
CCCCNC(=O)N(O)C1N(/N=C/c2cccs2)C(=S)SC1(C)C (stereo not given)	-10.0	66.9*	.	-0.7	.	-16.4
Cc1nn(-c2nc3ccccc3[nH]2)c(=O)c2ccccc12	.	71.5*	.	17.1	-9.4	26.1
COCC(=O)Nc1ccc2c(c1)C(=O)N(C)[C@H]1CC[C@H](CC(=O)O)O[C@H]1CO2	-2.3	-18.9[16.7 µM]	-1.8	-0.5	6.5	5.7
CCOc1cccc(/C=N/NC(=O)c2cc(C3CC3)[nH]n2)c1O	-7.0	23.5	0.7	12.8	.	-17.1*
O=C(C[C@@H]1CC[C@@H]2[C@H](COC[C@H](O)CN2Cc2cccc(Cl)c2)O1)N1CCOCC1	103.1*	.	-1.2	4.5	-1.8	3.7
COc1ccc(OC)c(/C=C/C(=O)Oc2ccc(C(C)=O)cc2)c1	-2.6	-12.3	0.0	18.3	.	-24.0*
CC(N)=Nc1ccc([N+](=O)[O-])cc1	.	9.3	1.2	-5.6	6.9	.
CCc1ccccc1NC(=S)NCC1CCN(c2ccc(OC)cc2)C1 (stereo not given)	8.4	-9.8	1.3	-8.7	4.6	-18.4*
CC(C)CC#Cc1ccc([C@H]2[C@H]3CN(C(=O)Cc4ccccc4)CC(=O)N3[C@H]2CO)cc1	8.4	.	.	.	6.2	-58.3

Source: PubChem BioAssay
